Experimental data: ChEMBL document CHEMBL1128748, “Novel acridine-triazenes as prototype combilexins: synthesis, DNA binding, and biological activity” (J Med Chem, 1995)

Experiments:
A2780 = experiment: Concentration required to inhibit the cell growth by 50 % after 96 hr […].; format: functional, cell-based; conditions: Homo sapiens, A2780, 96 h
How it was run: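 A2780 cells in DMEM with 10% FCS, glutamine, insulin and hydrocortisone, plated at (0.1–5) × 10³ per well and attached overnight. DMSO stocks (≤0.5% v/v) were diluted in pH 7.0 buffer. Continuous drug exposure for 96 h. TCA fixation, sulforhodamine B staining, Tris solubilization, absorbance at 540 nm. IC50 taken against solvent-treated drug-free controls.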

Calf thymus DNA [1] = experiment: Change in DNA-melting (deltaTm) with calf thymus DNA at […]; format: functional; conditions: Bos taurus
How it was run: (§1)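 Thermal denaturation in stoppered quartz cuvettes. DNA in 10 mM sodium phosphate, 1 mM EDTA, at pH 6.00 (CT-DNA, poly(dA-dT), poly(dG-dC)) or pH 7.00 (CT-DNA only). Working DNA 100 μM; ligand added in DMSO to 20 μM final (drug:DNA 1:5). DMSO up to 6.25% v/v, with linear correction. Heated at 1 °C/min and followed by A260. ΔTm is ligand minus drug-free control, mean of three.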

Calf thymus DNA [2] = experiment: Change in DNA-melting (deltaTm) with calf thymus DNA at pH 7.0; format: functional; conditions: Bos taurus; how it was run: as §1
Nucleic Acid [3] = experiment: Induced change in DNA-melting (deltaTm) with [poly(dA-dT)]2 at […]; format: functional; how it was run: as §1
Nucleic Acid [4] = experiment: Induced change in DNA-melting (deltaTm) with [poly(dG-dC)]2 at […]; format: functional; how it was run: as §1
Calf thymus DNA [5] = experiment: Inhibitory concentration against ethidium in DNA-binding assay; format: nucleic-acid assay; conditions: Bos taurus
How it was run: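 Ethidium displacement from CT-DNA at pH 5.0 (9.3 mM NaCl, 2 mM NaOAc, 0.1 mM EDTA), with 1.26 μM ethidium bromide and 1 μM CT-DNA, 20 °C. Drug added serially from about 5 mM DMSO stock. Excitation 546 nm, emission 595 nm. CC50 is the concentration halving bound-ethidium fluorescence, mean of three.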

Nucleic Acid [6] = experiment: Inhibitory concentration against DNA-bound ethidium for cytotoxicity; format: functional
Nucleic Acid [7] = experiment: Inhibitory concentration against ethidium in DNA-binding assay with [poly(dA-dT)]2 (synthetic oligonucleotide); format: nucleic-acid assay
How it was run: (§2)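 Quenching of DNA-bound ethidium at pH 5.0 (9.3 mM NaCl, 2 mM NaOAc, 0.1 mM EDTA, ionic strength 0.01 M). Synthetic DNA 20 μM with 2 μM ethidium bromide, 20 °C. Drug added serially from about 5 mM DMSO stock. Excitation 546 nm, emission 595 nm. Q is the drug concentration giving 50% fluorescence loss, mean of three.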

Nucleic Acid [8] = experiment: Inhibitory concentration against ethidium in DNA-binding assay with [poly(dG-dC)]2 (synthetic oligonucleotide); format: nucleic-acid assay; how it was run: as §2
L1210 [9] = experiment: Concentration required to inhibit the cell growth by 50 % after 48 hr in L1210 leukemic cells.; format: functional, cell-based; conditions: Mus musculus, L1210, 48 h
How it was run: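 Mouse L1210 leukemia cells at 5 × 10³ cells/mL. Exposed to drug for 48 h at 37 °C; stocks held ≤0.5% v/v DMSO. Surviving cells were counted with a Coulter counter against drug-free controls to give IC50. Run in duplicate.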

Calf thymus DNA [10] = experiment: Induced change in DNA-melting (deltaTm) with calf thymus DNA at […]; format: functional; conditions: Bos taurus; how it was run: as §1
Calf thymus DNA [11] = experiment: Induced change in DNA-biphasic melting (deltaTm) with calf thymus DNA at […]; format: functional; conditions: Bos taurus; how it was run: as §1
Calf thymus DNA [12] = experiment: Induced change in DNA-biphasic melting (deltaTm) with calf thymus DNA at pH 7.0; format: functional; conditions: Bos taurus; how it was run: as §1
Calf thymus DNA [13] = experiment: (§3) Induced change in DNA-melting (deltaTm) with calf thymus DNA at pH 7.0; format: nucleic-acid assay; conditions: Bos taurus; how it was run: as §1
Calf thymus DNA [14] = experiment: as §3; format: functional; conditions: Bos taurus; how it was run: as §1
Nucleic Acid [15] = experiment: Induced change in DNA-melting (deltaTm) with [poly(dA-dT)]2 at pH 65.0; format: functional; how it was run: as §1
L1210 [16] = experiment: Inhibitory concentration against L1210 leukemic cell proliferation over 24 hr; conditions: Mus musculus, L1210, 24 h

SMILES: Cc1nc(-c2c3ccccc3nc3ccccc23)sc1CCO
- IC50 (A2780): > 100 µM
- Tm shift (Calf thymus DNA [1]): 1 °C
- Tm shift (Calf thymus DNA [2]): < 0.2 °C
- Tm shift (Nucleic Acid [3]): 0.7 °C
- Tm shift (Nucleic Acid [4]): < 0.2 °C
- Q (Calf thymus DNA [5]): 21 µM
- CC50 (Nucleic Acid [6]): 190 µM
- Q (Nucleic Acid [7]): 22 µM
- Q (Nucleic Acid [8]): 19 µM

SMILES: Nc1ccc2c(-c3ccccc3)c3ccc(N)cc3nc2c1
- IC50 (A2780): 1.2 µM
- Tm shift (Calf thymus DNA [1]): 11.7 °C
- Tm shift (Calf thymus DNA [2]): 6.9 °C
- Tm shift (Nucleic Acid [3]): 20.3 °C
- Tm shift (Nucleic Acid [4]): 3.3 °C
- Q (Calf thymus DNA [5]): 19 µM
- IC50 (L1210 [9]): 2 µM
- Q (Nucleic Acid [7]): 22 µM
- Q (Nucleic Acid [8]): 16 µM

SMILES: Nc1ccc2cc3ccc(N)cc3nc2c1 [PROFLAVINE]
- IC50 (A2780): 0.47 µM
- Tm shift (Calf thymus DNA [10]): 16.4 °C
- Tm shift (Calf thymus DNA [2]): 11.5 °C
- Tm shift (Nucleic Acid [3]): 24.4 °C
- Tm shift (Nucleic Acid [4]): 7 °C
- Q (Calf thymus DNA [5]): 20 µM
- IC50 (L1210 [9]): 2.7 µM
- Q (Nucleic Acid [7]): 24 µM
- Q (Nucleic Acid [8]): 14 µM

SMILES: Cc1nc(-c2c3ccccc3nc3ccccc23)sc1CCOC(=O)c1ccc(/N=N/Nc2ccc(C(=O)OCCN(C)C)cc2)cc1
- IC50 (A2780): 3.1 µM
- Tm shift (Calf thymus DNA [11]): 3 °C
- Tm shift (Calf thymus DNA [12]): 1.8 °C
- Tm shift (Nucleic Acid [3]): 1.7 °C
- Tm shift (Nucleic Acid [4]): < 0.2 °C
- Q (Calf thymus DNA [5]): 35 µM
- CC50 (Nucleic Acid [6]): 3.6 µM
- IC50 (L1210 [9]): 3.2 µM
- Q (Nucleic Acid [7]): 16 µM
- Q (Nucleic Acid [8]): 66 µM

SMILES: Nc1ccc2c(=O)c3ccc(N)cc3[nH]c2c1
- IC50 (A2780): > 100 µM
- IC50 (L1210 [9]): 67 µM

SMILES: Cc1nc(-c2c3ccccc3nc3ccccc23)sc1CCOC(=O)c1ccc(N/N=N/c2ccc(C(=O)OCCN3CCCCC3)cc2)cc1
- IC50 (A2780): 3.9 µM
- Tm shift (Calf thymus DNA [1]): 2.4 °C
- Tm shift (Nucleic Acid [3]): 1.9 °C
- Tm shift (Nucleic Acid [4]): 0.2 °C
- Q (Calf thymus DNA [5]): 27 µM
- CC50 (Nucleic Acid [6]): 3.2 µM
- IC50 (L1210 [9]): 6.2 µM
- Q (Nucleic Acid [7]): 14 µM
- Q (Nucleic Acid [8]): 52 µM
- Tm shift (Calf thymus DNA [13]): 1.5 °C

SMILES: O=C(OCCN1CCCCC1)c1ccc(/N=N/Nc2ccc(C(=O)OCCN3CCCCC3)cc2)cc1
- Tm shift (Calf thymus DNA [1]): 14.5 °C
- Q (Calf thymus DNA [5]): 13 µM
- CC50 (Nucleic Acid [6]): 5.7 µM
- IC50 (L1210 [9]): > 100 µM
- Q (Nucleic Acid [7]): 11 µM
- Q (Nucleic Acid [8]): 14 µM
- Tm shift (Calf thymus DNA [13]): 7.7 °C

SMILES: Cc1nc(-c2c3ccccc3nc3ccccc23)sc1CCOC(=O)c1ccc(N/N=N/c2ccc(C(=N)N)cc2)cc1
- IC50 (A2780): 16 µM
- Tm shift (Nucleic Acid [3]): 2.4 °C
- Q (Calf thymus DNA [5]): 18 µM
- CC50 (Nucleic Acid [6]): 2.9 µM
- IC50 (L1210 [9]): 66 µM
- Q (Nucleic Acid [7]): 12 µM
- Q (Nucleic Acid [8]): 31 µM

SMILES: c1ccc2nc3ccccc3cc2c1 [ACRIDINE]
- IC50 (A2780): > 100 µM
- Tm shift (Calf thymus DNA [1]): 1.7 °C
- Tm shift (Calf thymus DNA [2]): 0.7 °C
- Tm shift (Nucleic Acid [3]): 0.7 °C
- Tm shift (Nucleic Acid [4]): 0.8 °C
- Q (Calf thymus DNA [5]): 24 µM
- CC50 (Nucleic Acid [6]): 142 µM
- IC50 (L1210 [9]): 45 µM
- Q (Nucleic Acid [7]): 26 µM
- Q (Nucleic Acid [8]): 22 µM

SMILES: Cc1nc(-c2c3ccccc3nc3ccccc23)sc1CCOC(=O)c1ccc(N/N=N/c2ccc(C(N)=O)cc2)cc1
- IC50 (A2780): 5.3 µM
- Q (Calf thymus DNA [5]): 26 µM
- CC50 (Nucleic Acid [6]): 96 µM
- IC50 (L1210 [9]): 28 µM
- Q (Nucleic Acid [7]): 21 µM
- Q (Nucleic Acid [8]): 36 µM

SMILES: O=C(OCCN1CCOCC1)c1ccc(/N=N/Nc2ccc(C(=O)OCCN3CCOCC3)cc2)cc1
- Tm shift (Calf thymus DNA [1]): 3.6 °C
- Tm shift (Calf thymus DNA [14]): 1.4 °C
- Q (Calf thymus DNA [5]): 15 µM
- CC50 (Nucleic Acid [6]): 6.8 µM
- IC50 (L1210 [9]): > 100 µM
- Q (Nucleic Acid [7]): 14 µM
- Q (Nucleic Acid [8]): 17 µM

SMILES: Cc1nc(-c2c3ccccc3nc3ccccc23)sc1CCOC(=O)c1ccc(N)cc1
- IC50 (A2780): > 100 µM
- Tm shift (Calf thymus DNA [1]): 1.1 °C
- Tm shift (Calf thymus DNA [2]): 0.4 °C
- Tm shift (Nucleic Acid [3]): 0.8 °C
- Q (Calf thymus DNA [5]): 20 µM
- CC50 (Nucleic Acid [6]): 230 µM
- Q (Nucleic Acid [7]): 24 µM
- Q (Nucleic Acid [8]): 17 µM

SMILES: Cc1nc(-c2c3ccccc3nc3ccccc23)sc1CCOC(=O)c1ccc(N/N=N/c2ccc(C(=O)OCCN3CCCC3)cc2)cc1
- IC50 (A2780): 3.5 µM
- Tm shift (Calf thymus DNA [1]): 2.9 °C
- Tm shift (Calf thymus DNA [2]): 1.4 °C
- Tm shift (Nucleic Acid [3]): 1.5 °C
- Tm shift (Nucleic Acid [4]): 0.3 °C
- Q (Calf thymus DNA [5]): 26 µM
- CC50 (Nucleic Acid [6]): 2.8 µM
- IC50 (L1210 [9]): 3.4 µM
- Q (Nucleic Acid [7]): 15 µM
- Q (Nucleic Acid [8]): 45 µM

SMILES: Cc1nc(-c2c3ccccc3nc3ccccc23)sc1CCOC(=O)c1ccc(N/N=N/c2ccc(C(=O)OCCN3CCOCC3)cc2)cc1
- IC50 (A2780): 2.6 µM
- Tm shift (Calf thymus DNA [11]): 2.4 °C
- Tm shift (Nucleic Acid [3]): 0.9 °C
- Q (Calf thymus DNA [5]): 28 µM
- CC50 (Nucleic Acid [6]): 6.1 µM
- IC50 (L1210 [9]): 32 µM
- Q (Nucleic Acid [7]): 17 µM
- Q (Nucleic Acid [8]): 39 µM

SMILES: CC(=O)c1ccc(N/N=N/c2ccc(C(=O)OCCc3sc(-c4c5ccccc5nc5ccccc45)nc3C)cc2)cc1
- IC50 (A2780): > 100 µM
- Q (Calf thymus DNA [5]): 25 µM
- CC50 (Nucleic Acid [6]): 123 µM
- IC50 (L1210 [9]): 100 µM
- Q (Nucleic Acid [7]): 19 µM
- Q (Nucleic Acid [8]): 33 µM

SMILES: Cc1nc(-c2c3ccccc3nc3ccccc23)sc1CCOC(=O)c1ccc(/N=N/Nc2cccc(C(=O)OCCN(C)C)c2)cc1
- IC50 (A2780): 3.8 µM
- Tm shift (Calf thymus DNA [11]): 2.1 °C
- Tm shift (Nucleic Acid [3]): 1.6 °C
- Tm shift (Nucleic Acid [4]): < 0.2 °C
- Q (Calf thymus DNA [5]): 17 µM
- CC50 (Nucleic Acid [6]): 1.2 µM
- IC50 (L1210 [9]): 3 µM
- Q (Nucleic Acid [7]): 14 µM
- Q (Nucleic Acid [8]): 34 µM

SMILES: c1ccc(-c2c3ccccc3nc3ccccc23)cc1
- IC50 (A2780): > 100 µM
- Tm shift (Calf thymus DNA [1]): 1.3 °C
- Tm shift (Calf thymus DNA [2]): 0.4 °C
- Tm shift (Nucleic Acid [4]): 0.4 °C
- Tm shift degreeC (Nucleic Acid [15]): 0.6 °C
- Q (Calf thymus DNA [5]): 22 µM
- CC50 (Nucleic Acid [6]): 175 µM
- IC50 (L1210 [9]): 80 µM
- Q (Nucleic Acid [7]): 23 µM
- Q (Nucleic Acid [8]): 18 µM

SMILES: N=C(N)c1ccc(/N=N/Nc2ccc(C(=N)N)cc2)cc1 [DIMINAZENE]
- Tm shift (Calf thymus DNA [1]): 9.3 °C
- Tm shift (Calf thymus DNA [2]): 7.9 °C
- Q (Calf thymus DNA [5]): 9 µM
- CC50 (Nucleic Acid [6]): 4.4 µM
- IC50 (L1210 [9]): 32 µM
- Q (Nucleic Acid [7]): 5 µM
- Q (Nucleic Acid [8]): 19 µM

SMILES: COc1cc(NS(C)(=O)=O)ccc1Nc1c2ccccc2nc2ccccc12 [AMSACRINE]
- IC50 (A2780): 0.1 µM
- Tm shift (Calf thymus DNA [2]): 1 °C
- Tm shift (Nucleic Acid [3]): 4 °C
- Q (Calf thymus DNA [5]): 3.8 µM
- CC50 (Nucleic Acid [6]): 8.9 µM
- IC50 (L1210 [16]): 0.05 µM
- Q (Nucleic Acid [7]): 25 µM
- Q (Nucleic Acid [8]): 4.5 µM
